Source: ChEMBL document CHEMBL1240314, “Small-molecule inhibitor of p53 binding to mitochondria protects mice from gamma radiation” (2006)
Active and inactive are the calls of the source. The calls are words filed in the database; no cut-off is given here.

How the values were obtained:
[1] = target: Cellular tumor antigen p53 (Homo sapiens) (UniProt P04637); experiment: Binding affinity to p53 assessed as reduction in mitochondrial-bound p53 level at 25 uM
Summary of the method: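 Cell-free reconstitution: freshly isolated HeLa or Saos-2 mitochondria (40 mg as printed) incubated 1 h at 37 °C with purified baculoviral human wild-type p53 (60 ng) plus compound in MS buffer with CaCl2; mitochondria pelleted, washed three times, p53 cosedimentation by western blot, mt-Hsp75 loading control.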

[2] = target: Cellular tumor antigen p53 (Homo sapiens) (UniProt P04637); experiment: Binding affinity to p53 transfected in human […] cells assessed as reduction in p53 bound-Bcl-xL at 15 uM after 48 hrs; assay type: cell-based; conditions: HEK293
Summary of the method: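 293T cells cotransfected with Flag-tagged wild-type Bcl-xL or Bcl-2 plus wild-type p53 plasmid; compound 15 mM (so in the source) applied 24 h after transfection; lysates (1 mg protein) immunoprecipitated with anti-Flag M2 gel, bound p53 detected with HRP-conjugated DO-1.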

[3] = target: Cellular tumor antigen p53 (Homo sapiens) (UniProt P04637); experiment: Inhibition of p53-dependent transactivation of p21 in gamma-stimulated human ConA cells; assay type: cell-based
Summary of the method: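 ConA cells given 10 µM test agent and 10 Gy gamma irradiation. Protein extracts taken 6 h post-irradiation and p21 detected by immunoblotting.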

HeLa = experiment: Antiapoptotic activity against staurosporine-induced cell death in human HeLa cells assessed as cell survival at 10 uM after 24 hrs by methylene blue assay; assay type: functional, cell-based
NCI-H1299 = experiment: Antiapoptotic activity against staurosporine-induced cell death in human H1299 cells assessed as cell survival at 10 uM after 24 hrs by methylene blue assay; assay type: functional, cell-based
Fibroblast = experiment: Antiapoptotic activity against TNF-alpha induced apoptosis in mouse fibroblast assessed as cell survival at 0.1 uM to 10 uM by methylene blue assay in presence of 0.5 ug/ml cycloheximidine after 24 hrs; assay type: functional, cell-based
[4] = Antiapoptotic activity against fas-induced apoptosis in mouse fibroblast assessed as cell survival at 0.1 uM to 10 uM by methylene blue assay in presence of 1 ug/ml cycloheximidine after 24 hrs; assay type: functional, cell-based
[5] = target: Cellular tumor antigen p53 (Homo sapiens) (UniProt P04637); experiment: Inhibition of p53-mediated apoptosis in human WI38 cells assessed as cell survival at 10 uM after 24 hrs by methylene blue assay; assay type: cell-based; conditions: WI-38
[6] = target: Cellular tumor antigen p53 (Mus musculus) (UniProt P02340); experiment: Inhibition of p53-mediated apoptosis in mouse fibroblast assessed as cell survival at 10 uM after 24 hrs by methylene blue assay
Sequence of Cellular tumor antigen p53 (Mus musculus) (P02340 whole entry): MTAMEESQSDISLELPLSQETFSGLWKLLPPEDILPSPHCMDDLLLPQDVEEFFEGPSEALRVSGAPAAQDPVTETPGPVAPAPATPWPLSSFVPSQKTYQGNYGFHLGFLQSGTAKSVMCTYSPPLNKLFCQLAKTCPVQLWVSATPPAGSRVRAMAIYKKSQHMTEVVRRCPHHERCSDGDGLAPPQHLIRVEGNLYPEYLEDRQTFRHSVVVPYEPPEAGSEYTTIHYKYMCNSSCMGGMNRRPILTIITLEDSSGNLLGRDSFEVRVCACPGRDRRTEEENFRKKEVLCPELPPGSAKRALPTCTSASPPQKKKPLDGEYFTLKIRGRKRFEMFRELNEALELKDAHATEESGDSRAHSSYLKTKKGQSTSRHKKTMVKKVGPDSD

[7] = target: Cellular tumor antigen p53 (Homo sapiens) (UniProt P04637); experiment: Inhibition of p53-mediated transactivation of promoter bax in human H1299 cells at 10 uM after 48 hrs by luciferase reporter assay; assay type: cell-based
[8] = target: Cellular tumor antigen p53 (Homo sapiens) (UniProt P04637); experiment: Inhibition of p53-mediated transactivation of promoter cyclin G in human H1299 cells at 10 uM after 48 hrs by luciferase reporter assay; assay type: cell-based
[9] = target: Cellular tumor antigen p53 (Homo sapiens) (UniProt P04637); experiment: Effect on UV-induced activation of p53 in human ConA cells assessed as beta-galactosidase activity by X-gal staining; assay type: cell-based
Summary of the method: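 ConA cells carrying a lacZ reporter under a p53-responsive promoter; UV 35 J m–2; β-galactosidase visualized by X-gal staining 24 h after treatment.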

[10] = target: Cellular tumor antigen p53 (Homo sapiens) (UniProt P04637); experiment: Inhibition of p53-dependent transcription of bax in human MCF7 cells; assay type: cell-based
Summary of the method: (§1)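 Northern analysis of MCF7 cells, p53 wild-type and shRNA p53-knockdown. Induction by UV 8.5 J m–2 or Dox […]. RNA isolated 18 h after treatment; 10 µg hybridised with 32P-labelled full-length cDNA probes for Bax, Noxa or Puma. 18S rRNA used as loading control.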

[11] = target: Cellular tumor antigen p53 (Homo sapiens) (UniProt P04637); experiment: Inhibition of p53-dependent transcription of noxa in UV-induced human MCF7 cells; assay type: cell-based; summary of the method: as §1
[12] = target: Cellular tumor antigen p53 (Homo sapiens) (UniProt P04637); experiment: Inhibition of p53-dependent transcription of noxa in human MCF7 cells; assay type: cell-based; summary of the method: as §1
[13] = target: Cellular tumor antigen p53 (Homo sapiens) (UniProt P04637); experiment: Inhibition of p53-dependent transcription of puma in human U2OS cells; assay type: cell-based
Summary of the method: (§2)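 Northern analysis of U2OS cells, p53 wild-type and shRNA p53-knockdown. Induction by UV 8.5 J m–2 or Dox […]. RNA isolated 18 h after treatment; 10 µg hybridised with 32P-labelled full-length cDNA probes for Bax, Noxa or Puma. 18S rRNA used as loading control.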

[14] = target: Cellular tumor antigen p53 (Homo sapiens) (UniProt P04637); experiment: Inhibition of p53-dependent transcription of puma in doxorubicin-induced human U2OS cells; assay type: cell-based; summary of the method: as §2
[15] = target: Cellular tumor antigen p53 (Homo sapiens) (UniProt P04637); experiment: Inhibition of p53-dependent transcription of bax in human U2OS cells; assay type: cell-based; summary of the method: as §2
[16] = target: Cellular tumor antigen p53 (Homo sapiens) (UniProt P04637); experiment: Inhibition of p53-dependent transcription of noxa in human U2OS cells; assay type: cell-based; summary of the method: as §2
[17] = target: Cellular tumor antigen p53 (Mus musculus) (UniProt P02340); experiment: Inhibition of p53-dependent transcription of puma in mouse thymocyte
Homo sapiens = species: Homo sapiens; experiment: Induction of p21 mRNA expression in gamma-stimulated human SK-MEL-29 cells; assay type: functional
Summary of the method: (§3)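 Wild-type and p53-deficient cell pairs stimulated with 5-FU ([…] as printed) or gamma irradiation (10 or 15 Gy); p21 mRNA quantified by real-time PCR; means ± s.d., n = 3.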

BJ = experiment: Induction of p21 mRNA expression in 5-fluorouracil-stimulated human BJ cells; assay type: functional, cell-based; summary of the method: as §3
MCF7 [18] = experiment: Induction of Puma gene expression in human MCF7 cells; assay type: functional, cell-based
Summary of the method: (§4)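 Northern blot: 10 mg RNA (so in the source) isolated 18 h after UV (8.5 J m–2) or doxorubicin (125 mg ml–1 as printed) from MCF7 or U2OS cells and p53-knockdown (lentiviral shRNA) counterparts; hybridized with 32P-labeled full-length cDNA probes for Bax, Noxa, Puma; 18S rRNA loading control.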

MCF7 [19] = experiment: Induction of Puma gene expression in UV-induced human MCF7 cells; assay type: functional, cell-based; summary of the method: as §4
MCF7 [20] = experiment: Induction of Noxa gene expression in UV-induced human MCF7 cells; assay type: functional, cell-based; summary of the method: as §4
U2OS [21] = experiment: Induction of Puma gene expression in doxorubicin-induced human U2OS cells; assay type: functional, cell-based; summary of the method: as §4
U2OS [22] = experiment: Induction of Noxa gene expression in doxorubicin-induced human U2OS cells; assay type: functional, cell-based; summary of the method: as §4
U2OS [23] = experiment: Induction of Bax gene expression in human U2OS cells; assay type: functional, cell-based; summary of the method: as §4
U2OS [24] = experiment: Induction of Bax gene expression in doxorubicin-induced human U2OS cells; assay type: functional, cell-based; summary of the method: as §4
Mus musculus = experiment: Protection against 8 Gy gamma radiation-induced death in mouse assessed as increase in survival at 40 mg/kg, ip; assay type: functional; conditions: route intraperitoneal
Summary of the method: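 Male C57Bl/6J mice, 8–10 weeks old, given a single 40 mg kg–1 intraperitoneal dose 30 min before total-body gamma irradiation (137Cs, 4 Gy min–1) at 8 or 9 Gy. Survival followed. Ten mice per subgroup; three independent repeats.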

HT-1080 = experiment: Antiapoptotic activity against Bax gene-induced apoptosis in human HT1080 cells transfected with pTZV3-CMV-Bax at 10 uM after 24 hrs; assay type: functional, cell-based
[25] = target: Cellular tumor antigen p53 (Homo sapiens) (UniProt P04637); experiment: Binding affinity to p53 transfected in human Saos-2 cells harboring pLV-53 assessed as cytosolic p53 concentration at 10 uM after 48 hrs; assay type: cell-based
[26] = target: Cellular tumor antigen p53 (Mus musculus) (UniProt P02340); experiment: Binding affinity to p53 in gamma irradiated mouse thymocyte assessed as cytosolic p53 concentration at 10 uM after 2 hrs
[27] = target: Cellular tumor antigen p53 (Mus musculus) (UniProt P02340); experiment: Binding affinity to p53 in gamma irradiated mouse thymocyte assessed as cytosolic Bcl-2 concentration at 10 uM after 2 hrs
[28] = target: Cellular tumor antigen p53 (Mus musculus) (UniProt P02340); experiment: Binding affinity to p53 in gamma irradiated mouse thymocyte assessed as cytosolic p21 concentration at 10 uM after 2 hrs

Sequence of Cellular tumor antigen p53 (Homo sapiens) (P04637 whole entry, looked up): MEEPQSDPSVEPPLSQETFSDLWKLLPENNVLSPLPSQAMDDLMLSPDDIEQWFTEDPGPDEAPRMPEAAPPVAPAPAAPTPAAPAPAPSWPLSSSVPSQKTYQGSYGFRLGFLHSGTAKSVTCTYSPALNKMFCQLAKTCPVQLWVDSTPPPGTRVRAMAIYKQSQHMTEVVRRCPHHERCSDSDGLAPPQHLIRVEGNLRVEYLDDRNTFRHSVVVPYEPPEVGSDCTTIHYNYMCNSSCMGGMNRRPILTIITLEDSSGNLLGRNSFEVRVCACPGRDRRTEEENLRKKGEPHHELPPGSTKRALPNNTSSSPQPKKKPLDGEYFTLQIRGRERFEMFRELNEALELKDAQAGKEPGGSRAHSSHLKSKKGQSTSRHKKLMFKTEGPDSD

Compound: NS(=O)(=O)C#Cc1ccccc1
- Activity [1]: Active
- Activity [2]: Active
- inhibition [3]: inactive
- Activity (HeLa): inactive
- Activity (NCI-H1299): inactive
- Activity (Fibroblast): inactive
- Activity [4]: inactive
- inhibition [5]: Active
- inhibition [6]: Active
- inhibition [7]: inactive
- inhibition [8]: inactive
- Activity [9]: inactive
- inhibition [10]: inactive
- inhibition [11]: inactive
- inhibition [12]: inactive
- inhibition [13]: inactive
- inhibition [14]: inactive
- inhibition [15]: inactive
- inhibition [16]: inactive
- inhibition [17]: inactive
- Activity (Homo sapiens): inactive
- Activity (BJ): inactive
- Activity (MCF7 [18]): inactive
- Activity (MCF7 [19]): inactive
- Activity (MCF7 [20]): inactive
- Activity (U2OS [21]): inactive
- Activity (U2OS [22]): inactive
- Activity (U2OS [23]): inactive
- Activity (U2OS [24]): inactive
- Activity (Mus musculus): 70%
- Activity (HT-1080): inactive
- Activity [25]: inactive
- Activity [26]: inactive
- Activity [27]: inactive
- Activity [28]: inactive
